Measured values reported in ChEMBL document CHEMBL4251608, “Emimycin and its nucleoside derivatives: Synthesis and antiviral activity” (Eur J Med Chem, 2018).
Calls of active or inactive are those of the source. No cut-off for these calls is given here.

What was measured:
[1] = system: Influenza A virus; assay: Antiviral activity against Influenza A virus A/Ned/378/05(H1N1) infected in MDCK cells assessed as reduction in virus-induced cytopathic effect by MTS assay; type: functional, organism-based
[2] = Cytotoxicity against MDCK cells assessed as alteration in cell morphology by microscopic method; type: cell-based, Canis lupus familiaris; settings: dog
In short: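 MDCK cells exposed to compounds (up to 100 µM) and examined microscopically. MCC taken as the minimum concentration causing a detectable alteration of normal cell morphology.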

[3] = system: Respiratory syncytial virus; assay: Antiviral activity against RSV infected in human HeLa cells at 100 uM; type: functional, organism-based
[4] = Cytotoxicity against MDCK cells assessed as reduction in cell viability by MTS assay; type: cell-based, Canis lupus familiaris; settings: dog
[5] = system: HeLa; assay: Cytotoxicity against human HeLa cells at 100 uM; type: cell-based
[6] = system: Influenza B virus; assay: Antiviral activity against Influenza B virus B/Ned/537/05 infected in MDCK cells assessed as reduction in virus-induced cytopathic effect by MTS assay; type: functional, organism-based; settings: B/Ned/537/05, MDCK
[7] = system: H3N2 subtype; assay: Antiviral activity against Influenza A virus A/HK/7/87(H3N2) infected in MDCK cells assessed as reduction in virus-induced cytopathic effect by MTS assay; type: functional, organism-based; settings: A/Hong Kong/7/1987(H3N2)
[8] = system: Human alphaherpesvirus 1; assay: Antiviral activity against HSV1 KOS infected in HEL cells assessed as reduction in virus-induced cytopathic effect after 2 to 3 days; type: functional, organism-based; settings: Human alphaherpesvirus 1, KOS
In short: (§1)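 Confluent HEL fibroblasts were infected with 100 CCID50 of HSV. After 2 h adsorption the virus was removed and cells were incubated with varying compound concentrations. Virus-induced cytopathicity was scored 2-3 days post-infection. […] Data are the mean of two independent experiments.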

[9] = system: Human alphaherpesvirus 1; assay: Antiviral activity against acyclovir-resistant HSV1 KOS harboring TK- mutant infected in HEL cells assessed as reduction in virus-induced cytopathic effect after 2 to 3 days; type: functional, organism-based; settings: Human alphaherpesvirus 1, KOS; in short: as §1
[10] = Cytotoxicity against HEL cells assessed as reduction in cell viability after 3 days by coulter counting method; type: cell-based; settings: human
In short: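 HEL fibroblasts seeded at 5 x 10^3 cells/well, left to proliferate 24 h, then given medium with varying compound concentrations. After 3 days at 37 °C, cells counted with a Coulter counter.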

[11] = Cytotoxicity against HEL cells assessed as alteration in cell morphology after 3 days by microscopic method; type: cell-based; settings: human
In short: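 HEL cells were treated with test compounds. MCC is the minimum concentration causing a microscopically detectable alteration of cell morphology. Data are the mean of two independent experiments.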

[12] = system: Human alphaherpesvirus 3; assay: Antiviral activity against TK-defecient VZV 07-1 infected in HEL cells assessed as reduction in plaque formation after 5 days; type: functional, organism-based; settings: Human alphaherpesvirus 3, 07-1, HEL, 120 h
[13] = system: Human alphaherpesvirus 3; assay: Antiviral activity against TK-positive VZV Oka infected in HEL cells assessed as reduction in plaque formation after 5 days; type: functional, organism-based; settings: Human alphaherpesvirus 3, strain Oka vaccine, 120 h
[14] = system: Human betaherpesvirus 5; assay: Antiviral activity against HCMV AD169 infected in HEL cells assessed as reduction in virus-induced cytopathic effect after 6 to 7 days; type: functional, organism-based; settings: Human betaherpesvirus 5, AD169, HEL
In short: (§2)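 Confluent HEL fibroblasts were inoculated with 100 CCID50 of HCMV. After 2 h adsorption the inoculum was removed and cells were incubated with varying compound concentrations. Viral cytopathicity was recorded 6-7 days post-infection. […] Data are the mean of two independent experiments.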

[15] = system: Human betaherpesvirus 5; assay: Antiviral activity against HCMV Davis infected in HEL cells assessed as reduction in virus-induced cytopathic effect after 6 to 7 days; type: functional, organism-based; settings: Human betaherpesvirus 5, Davis; in short: as §2
[16] = system: Human alphaherpesvirus 2; assay: Antiviral activity against HSV2 strain G infected in HEL cells assessed as reduction in virus-induced cytopathic effect after 2 to 3 days; type: functional, organism-based; settings: Human alphaherpesvirus 2, strain G; in short: as §1
[17] = system: Enterococcus faecium; assay: Antibacterial activity against Streptococcus faecium; type: functional, organism-based
[18] = system: Escherichia coli; assay: Antibacterial activity against Escherichia coli; type: functional, organism-based
[19] = Selectivity index, ratio of CC50 for HEL cells to EC50 for HSV1 KOS infected in HEL cells; type: toxicity, cell-based; settings: human, read-out: Ratio CC50/EC50
In short: (§3)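 SI = CC50/EC50, with both values from HEL fibroblasts. For the antiviral part, confluent cultures were inoculated with 100 CCID50 (HSV) or 20 PFU (VZV Oka). After 2 h adsorption the inoculum was removed and compounds added. Cytopathicity was scored at 2-3 days (HSV) and plaques at 5 days (VZV). CC50 came from Coulter counting of cell growth after 3 days.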

[20] = Ratio of EC50 for TK-defecient VZV 07-1 infected in HEL cells to EC50 for TK-positive VZV Oka infected in HEL cells; type: functional
In short: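 Confluent HEL fibroblasts were inoculated with 20 PFU of VZV, either TK− strain 07−1 or Oka. After 2 h adsorption the inoculum was removed and compound was added at varying concentrations. […] The ratio is the TK− EC50 over the Oka EC50.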

[21] = Selectivity index, ratio of CC50 for HEL cells to EC50 for HSV2 strain G infected in HEL cells; type: toxicity, cell-based; settings: human, read-out: Ratio CC50/EC50; in short: as §3
[22] = system: Human alphaherpesvirus 1; assay: Ratio of EC50 for acyclovir-resistant HSV1 KOS harboring TK- mutant infected in HEL cells to EC50 for HSV1 KOS infected in HEL cells; type: functional
In short: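 HEL fibroblasts were infected with 100 CCID50 of TK− ACV-resistant HSV-1 KOS or wild-type KOS, with 2 h adsorption, then incubated with varying compound concentrations. Cytopathicity was read at 2-3 days to give EC50 values. The ratio is TK− EC50 divided by wild-type EC50.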

[23] = Selectivity index, ratio of CC50 for HEL cells to EC50 for TK-positive VZV Oka infected in HEL cells; type: toxicity, cell-based; settings: human, read-out: Ratio CC50/EC50; in short: as §3

SMILES | EC50 [1] | MCC [2] | Activity [3] | CC50 [4] | Activity [5] | EC50 [6] | EC50 [7] | EC50 [8] | EC50 [9] | CC50 at 72 h [10] | EC50 [12] | EC50 [13] | EC50 [14] | EC50 [15] | EC50 [16] | other results
Cc1cn([C@H]2O[C@H](CO)[C@@H](O)[C@H]2O)c(=O)c[n+]1[O-] | > 100 µM | > 100 µM | inactive | > 100 µM | Non-Toxic | > 100 µM | > 100 µM |  |  |  |  |  |  |  |  | 
Nc1nc2c(ncn2COCCO)c(=O)[nH]1 [ACYCLOVIR] |  |  |  |  |  |  |  | 0.38 µM | 88.8 µM | > 444 µM |  |  |  |  |  | MCC at 72 h [11]: > 444 µM
CCc1cn([C@@H]2O[C@H](CO)[C@@H](O)[C@H]2O)c(=O)c[n+]1[O-] | > 100 µM | > 100 µM | inactive | > 100 µM | Non-Toxic | > 100 µM | > 100 µM |  |  |  |  |  |  |  |  | 
O=c1c[n+]([O-])ccn1[C@@H]1O[C@H](CO)[C@@H](O)[C@H]1O | > 100 µM | > 100 µM | inactive | > 100 µM | Non-Toxic | > 100 µM | > 100 µM |  |  |  |  |  |  |  |  | 
O=c1[nH]c(=O)n([C@H]2C[C@H](O)[C@@H](CO)O2)cc1/C=C/Br [BRIVUDINE] |  |  |  |  |  |  |  | 0.068 µM | 20.1 µM | > 300 µM | 6.66 µM | 0.035 µM |  |  |  | MCC at 72 h [11]: > 300 µM
Cc1c[nH]c(=O)c[n+]1[O-] | > 100 µM | > 100 µM | inactive | > 100 µM | Non-Toxic | > 100 µM | > 100 µM |  |  |  |  |  |  |  |  | 
CCc1cn([C@H]2O[C@H](CO)[C@@H](O)[C@H]2O)c(=O)c[n+]1[O-] | > 100 µM | > 100 µM | inactive | > 100 µM | Non-Toxic | > 100 µM | > 100 µM |  |  |  |  |  |  |  |  | 
O=c1c[n+]([O-])ccn1[C@H]1O[C@H](CO)[C@@H](O)[C@H]1O | > 100 µM | > 100 µM | inactive | > 100 µM | Non-Toxic | > 100 µM | > 100 µM |  |  |  |  |  |  |  |  | 
O=c1c[n+]([O-])ccn1[C@@H]1C[C@H](O)[C@@H](CO)O1 |  |  |  |  |  |  |  | > 438 µM | > 438 µM | > 438 µM | > 438 µM | 438 µM | > 87 µM | > 438 µM | > 438 µM | 
Cc1cn([C@@H]2O[C@H](CO)[C@@H](O)[C@H]2O)c(=O)c[n+]1[O-] | > 100 µM | > 100 µM | inactive | > 100 µM | Non-Toxic | > 100 µM | > 100 µM |  |  |  |  |  |  |  |  | 
O=c1c[n+]([O-])ccn1[C@H]1C[C@H](O)[C@@H](CO)O1 |  |  |  |  |  |  |  | > 438 µM | > 438 µM | > 438 µM | > 438 µM | > 438 µM | > 438 µM | > 438 µM | > 438 µM | 
CCc1c[nH]c(=O)c[n+]1[O-] | > 100 µM | > 100 µM | inactive | > 100 µM | Non-Toxic | > 100 µM | > 100 µM |  |  |  |  |  |  |  |  | 
Cc1cn([C@@H]2C[C@H](O)[C@@H](CO)O2)c(=O)c[n+]1[O-] |  |  |  |  |  |  |  | > 412 µM | > 412 µM | > 412 µM | > 412 µM | 328 µM | > 82 µM | > 412 µM | > 412 µM | 
Nc1ccn(C[C@@H](CO)OCP(=O)(O)O)c(=O)n1 [CIDOFOVIR] |  |  |  |  |  |  |  | 2.81 µM | 1.56 µM | > 358 µM |  |  | 1.04 µM | 1.58 µM | 1.97 µM | MCC at 72 h [11]: > 358 µM
O=c1c[n+]([O-])cc[nH]1 | > 100 µM | > 100 µM | inactive | > 100 µM | Non-Toxic | > 100 µM | > 100 µM |  |  |  |  |  |  |  |  | EC50 [17]: 8 µM; EC50 [18]: 10 µM
CCc1cn([C@@H]2C[C@H](O)[C@@H](CO)O2)c(=O)c[n+]1[O-] |  |  |  |  |  |  |  | 174 µM | > 390 µM | > 390 µM | 174 µM | 142 µM | > 78 µM | > 78 µM | 204 µM | 
Cc1cn([C@H]2C[C@H](O)[C@@H](CO)O2)c(=O)c[n+]1[O-] |  |  |  |  |  |  |  | 1.79 µM | 59.4 µM | > 412 µM | 6.91 µM | 0.99 µM | > 412 µM | > 412 µM | 17.5 µM | selectivity ratio [19]: 230; Ratio EC50 [20]: 7; selectivity ratio [21]: 24; Ratio EC50 [22]: 30; MCC at 72 h [11]: 169 µM; selectivity ratio [23]: > 416
CCc1cn([C@H]2C[C@H](O)[C@@H](CO)O2)c(=O)c[n+]1[O-] |  |  |  |  |  |  |  | 8.55 µM | > 390 µM | > 390 µM | 138 µM | 7.77 µM | > 78 µM | > 78 µM | 145 µM | 
